Screening data deposited in PubChem BioAssay by Broad Institute.
ARNT-TACC3 inh: disrupts binding between human ARNT and TACC3; Q9Y6A5; AlphaScreen His-ARNT PAS-B/GST-TACC3 binding, luminescence; TACC3 fragment carries E629A point mutation; inhibition, % at 9.99 µM; 390,000 tested, 0.66% active; AID 623870;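 active = mean inhibition of replicates at least 50% and at least half of replicates each reaching 50%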;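 also: 0% = complete ARNT plus TACC3 wells and 100% = ARNT alone without TACC3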
FN deposition inh: fibronectin deposition inhibition; AH1F fibroblasts, Alexa488-fibronectin deposition fluorescence, overnight; inhibition, % at 12.6 µM; 350,000 tested, 0.086% active; AID 743247;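 active = mean inhibition across replicates of 30% or more, regardless of how many single replicates reach that level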;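 also: positive control wells lacked labelled fibronectin entirely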
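Material: AH1F fibroblast monolayer depositing Alexa488-labelled fibronectin into matrix | Input: 10000 AH1F cells/well | Medium: DMEM plus 2% serum, read in PBS | Reagent: Alexa488-fibronectin, 24 nM final in well | Compound dosing: One dose per compound, pinned | Schedule: 1 h adhesion, overnight exposure | Measured by: Fluorescence at 485 nm excitation, 525 nm emission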
SIRT5 inh: sirtuin-5 (human) deacylase inhibition; 330,000 tested, 1.1% active; inhibition, % at 15 µM; Purified SirT5, succinyl-peptide AMC, trypsin-coupled fluorescence; Q9NXA8; in the data active = inhibition above about 15%
Target sequence (Q9NXA8 whole entry, looked up): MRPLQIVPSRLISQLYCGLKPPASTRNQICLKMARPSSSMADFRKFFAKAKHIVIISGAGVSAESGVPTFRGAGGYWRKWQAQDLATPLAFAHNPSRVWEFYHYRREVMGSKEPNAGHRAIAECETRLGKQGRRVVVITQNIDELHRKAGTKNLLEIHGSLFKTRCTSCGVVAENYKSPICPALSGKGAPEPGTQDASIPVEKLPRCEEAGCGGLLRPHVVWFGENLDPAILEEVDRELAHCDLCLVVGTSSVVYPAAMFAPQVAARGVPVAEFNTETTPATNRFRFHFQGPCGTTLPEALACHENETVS
XiGFP reactiv: activators of X-chromosome reactivation in mouse fibroblasts; 360,000 tested, 0.055% active; XiGFP mouse fibroblasts, % GFP-positive cells imaging, 3 d; cells co-treated with 5-aza-dC sensitizer; scaled so ellipticine positive control = 100%; activation, % at 7.58 µM;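 active = mean normalized replicate activation at least 10% and every replicate at or above 10%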;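 also: 0% = median of on-plate neutral control wells and 100% = ellipticine 6 µM median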
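Material: SV40-immortalized XiGFP fibroblast cells, line 68-5-11 | Buffer or medium: DMEM containing 5-aza-dC | Dosing: One concentration, pinned | Times: 3 d treatment, 15 min room-temperature fixation | Controls: Ellipticine 6 µM positive control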
DENV2 CPE rescue: inhibitors of DENV2 cytopathic effect; DENV2-infected cells, cytopathic effect rescue, plate reader; CPE inhibition, % at 9.99 µM; 350,000 tested, 1.7% active; in the data active = CPE inhibition above about 20%, passing the limit was not always enough; tested in BHK-21 cells;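 also: 0% = median of neutral control wells and 100% = median of positive control wells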
FGF22 binding: shifts melting point of recombinant human FGF22; 340,000 tested, 1.5% active; activity (Tm shift, normalised), % at 9.99 µM; recombinant FGF22 thermal shift, SYPRO orange fluorescence; percent of sucrose octasulfate shift, DMSO zero; Q9HCT0;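 active = mean Tm shift, scaled 0 neutral to 100 positive control, at about 1.3% or above, every replicate too, limit read from the data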
Target sequence (Q9HCT0 whole entry, looked up): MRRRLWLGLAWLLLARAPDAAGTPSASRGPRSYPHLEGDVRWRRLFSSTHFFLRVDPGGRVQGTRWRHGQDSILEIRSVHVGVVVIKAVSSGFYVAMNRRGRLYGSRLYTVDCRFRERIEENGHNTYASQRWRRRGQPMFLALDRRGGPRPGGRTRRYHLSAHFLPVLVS
Starred values were filed as active, the others as inactive; ? = inconclusive; . = no result given; ! = not confirmed by another sample. Only some compounds are listed: those with a hit (about 3.8% of all), similar ones and a draw of the others.

SMILES	ARNT-TACC3 inh	FN deposition inh	SIRT5 inh	XiGFP reactiv	DENV2 CPE rescue	FGF22 binding
COc1cccc(S(=O)(=O)N[C@H]2CC[C@@H](CC(=O)NCc3ccccc3)O[C@@H]2CO)c1	-3	.	3	1	9	0
CCCc1nc2sc3c(c2c(=O)[nH]1)CCCC3	-5	0	-4	0	-3	43*
CCOc1cc(NC(=S)NCCc2ccccc2)c(OCC)cc1NC(C)=O	0	3	-2	0	18	43*
Cc1cccc(S(=O)(=O)N2CCCCN3[C@H](CO)[C@H](c4ccc(-c5cccnc5)cc4)[C@@H]3C2)c1	-1	.	6	0	47*	0
Cc1ccc(S(=O)(=O)Nc2ccc3c(c2)C(=O)N([C@@H](C)CO)C[C@H](C)[C@@H](CN(C)C(=O)NC(C)C)OCCCC[C@@H](C)O3)cc1	.	6	3	0	22*	0
Cc1cccc(N=N/C(=C\O)C(=O)c2ccc(Br)cc2)c1	1	5	-4	0	6	0
C[C@H](CO)N1C[C@H](C)[C@H](CN(C)Cc2ccc(-c3ccccc3)cc2)Oc2ccc(NC(=O)c3ccncc3)cc2CC1=O	4	.	13	-1	1	0
C[C@@H]1CN([C@@H](C)CO)C(=O)c2cc(NC(=O)NC3CCCCC3)ccc2O[C@H]1CN(C)Cc1ccc(C(=O)O)cc1	2	.	0	0	-5	0
CCCc1cc(=O)[nH]c2nnc(SCC(=O)Nc3ccc4c(c3)OCCO4)n12	-24	2	12	0	-8	0
C[C@H](CO)N1C[C@H](C)[C@H](CN(C)Cc2ccc(C(=O)O)cc2)Oc2ccc(NC(=O)Nc3ccc(C(F)(F)F)cc3)cc2CC1=O	-10	.	3	-1	-4	0
COc1ccc(NC(=O)N2CCN(S(C)(=O)=O)CC2)cc1	-5	0	-3	0	.	43*
CC(=O)Nc1cccc2c1O[C@H](CN(C)C(C)=O)[C@H](C)CN(C)C2=O	.	-8	.	1	.	.
COc1ccc(OC)c(-c2nnc3n2N=C(c2ccc(OC(F)F)c(OCC4CC4)c2)CS3)c1	-4	-11	.	1	-9	0
Cc1ccccc1CN(C)C[C@H]1OCc2cn(nn2)CCCC(=O)N([C@H](C)CO)C[C@H]1C	5	2	0	0	4	0
Cn1c(Cn2c(=O)sc3ccccc32)nnc1SCC(=O)Nc1ccc2c(c1)OCO2	.	6	-4	0	-10	44*
CS(=O)(=O)N(Cc1ccc(C(=O)NN=C2CCCCCC2)cc1)c1ccccc1	1	4	-2	0	110*	0
N#Cc1c([N+](=O)[O-])cc([N+](=O)[O-])cc1S(=O)(=O)Cc1ccccc1	-15	45*	-2	1	-4	0
COc1ccccc1CNC(=O)C(C)Sc1ccsc1[N+](=O)[O-] (stereo not given)	.	0	-1	0	-12	0
CC=Cc1ccc2n(c1=O)C[C@H]1[C@H](CO)[C@@H](C(=O)NCC3CC3)N(C(=O)CC3CC3)[C@@H]21 (mixture of isomers)	-7	.	-7	0	-7	0
C[C@@H]1CN([C@@H](C)CO)S(=O)(=O)c2ccc(C#CC3CCCCC3)cc2O[C@H]1CN(C)C	8	18	14	0	15	1
CC[n+]1oc(-c2ccccc2)cc1C	-2	-2	-1	0	6	43*
CC(=O)c1ccc(N(C(=O)c2ccco2)C(C(=O)NC2CCCC2)c2ccc(N3CCOCC3)cc2)cc1 (stereo not given)	.	-18	1	7	.	44*
CCOC(=O)c1[nH]ncc1CN1CCCC(C(=O)c2ccc(OC)c(OC)c2)C1 (stereo not given)	-1	0	-3	0	-2	0
C[C@@H]1CN([C@H](C)CO)C(=O)c2cc(NS(=O)(=O)c3ccc(Cl)cc3)ccc2O[C@@H](C)CCCCO[C@@H]1CN(C)Cc1ccccc1	15	-13	21*	1	-24	.
CC1=C(O)C(=O)C(C2=C(O)C(=O)C(C)=C(O)C2=O)=C(O)C1=O	66*	.	8	.	2	0
SMILES	ARNT-TACC3 inh	FN deposition inh	SIRT5 inh	XiGFP reactiv	DENV2 CPE rescue	FGF22 binding
C[C@@H]1CN([C@H](C)CO)C(=O)c2cc(-c3cncnc3)cnc2O[C@@H]1CN(C)C(=O)Cc1cccnc1	-3	-10	1	1	2	0
O=C(c1ccco1)N1CCCN(Cc2nc(-c3cccs3)no2)CC1	2	0	21*	0	4	0
COC(=O)C(CC#Cc1ccc2c(c1)[C@]1(C(=O)N2)[C@H](C(=O)NC[C@H](O)c2ccccc2)[C@H]2C(=O)O[C@H](c3ccccc3)[C@H](c3ccccc3)N2[C@@H]1c1ccccc1OCCO)C(=O)OC	27	.	19*	.	13	0
Cc1ccc(S(=O)(=O)Nc2ccc3c(c2)C(=O)N([C@@H](C)CO)C[C@@H](C)[C@@H](CN(C)S(=O)(=O)c2ccc(Cl)cc2)OCCCC[C@@H](C)O3)cc1	-7	-4	.	0	-5	0
CCO[C@@H]1OC(C(=O)NC2CC2)=C[C@H](c2ccc(C(F)(F)F)cc2)[C@H]1CCCO	4	-1	-1	0	12	0
Cc1noc(C)c1S(=O)(=O)Nc1ccc2c(c1)C(=O)N([C@H](C)CO)C[C@@H](C)[C@@H](CN(C)C(=O)NC1CCCCC1)O2	.	2	4	0	0	1
C/C(=N\NC(=O)C1CC1(c1ccccc1)c1ccccc1)c1cccc([N+](=O)[O-])c1 (stereo not given)	2	2	15*	0	?	0
Nc1c(C(=O)c2ccccc2)sc2nsc(SCCN3CCCC3)c12	-1	-28	2	?	57*	.
C[C@H](CO)N1C[C@H](C)[C@H](CN(C)CC2CCCC2)Oc2ncc(C#Cc3ccccn3)cc2C1=O	.	-2	.	-1	.	.
COc1ccccc1NC(=O)/C(C#N)=C/c1c(C)nn(-c2ccc(F)cc2)c1Cl	-3	2	1	0	.	43*
O=C(C[C@H]1C=C[C@H](NC(=O)C2CC2)[C@H](CO)O1)NCC1CC1	-10	.	4	0	3	0
Cn1cccc1Cc1nnc(SCC(=O)Nc2ccc3c(c2)OCO3)n1CCc1ccccc1	.	5	.	0	-5	0
COc1ccc(S(=O)(=O)Nc2ccc3c(c2)C(=O)N([C@@H](C)CO)C[C@@H](C)[C@H](CN(C)Cc2ccc(C(F)(F)F)cc2)OCCCC[C@H](C)O3)cc1	-2	3	7	0	-2	0
Cc1noc(C)c1NC(=O)N(C)C[C@H]1Oc2ccc(NC(=O)Nc3ccc4c(c3)OCO4)cc2CC(=O)N([C@@H](C)CO)C[C@H]1C	.	-8	-1	-1	-4	1
COc1cccc(OC)c1OCCOc1ccc(C(=O)c2ccccc2)cc1	-10	-2	17*	0	0	0
